Experiments:
Homo sapiens [1] = species on record: Homo sapiens; experiment: Inhibition of collagen-induced platelet aggregation in human platelet rich plasma; format: functional
Method in brief: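 PRP and PPP were prepared from human blood by centrifugation at 1000 rpm and 4000 rpm respectively, each for 10 min at 10 °C. PRP was adjusted to […]. Collagen was 0.53 µg/mL final. Optical density of stirred PRP was recorded for 4 min, at least in duplicate. PRP and PPP set 0% and 100% light transmission. EC50 was taken from the concentration–inhibition curve.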

Thromboxane-A synthase = target: T1, Thromboxane-A synthase (Homo sapiens, UniProt P24557); experiment: TXA2 synthetase inhibition measured by the inhibition of TXB2 formation by human gel-filtered platelets incubated with [14C]arachidonic acid
T1 sequence (P24557 whole entry): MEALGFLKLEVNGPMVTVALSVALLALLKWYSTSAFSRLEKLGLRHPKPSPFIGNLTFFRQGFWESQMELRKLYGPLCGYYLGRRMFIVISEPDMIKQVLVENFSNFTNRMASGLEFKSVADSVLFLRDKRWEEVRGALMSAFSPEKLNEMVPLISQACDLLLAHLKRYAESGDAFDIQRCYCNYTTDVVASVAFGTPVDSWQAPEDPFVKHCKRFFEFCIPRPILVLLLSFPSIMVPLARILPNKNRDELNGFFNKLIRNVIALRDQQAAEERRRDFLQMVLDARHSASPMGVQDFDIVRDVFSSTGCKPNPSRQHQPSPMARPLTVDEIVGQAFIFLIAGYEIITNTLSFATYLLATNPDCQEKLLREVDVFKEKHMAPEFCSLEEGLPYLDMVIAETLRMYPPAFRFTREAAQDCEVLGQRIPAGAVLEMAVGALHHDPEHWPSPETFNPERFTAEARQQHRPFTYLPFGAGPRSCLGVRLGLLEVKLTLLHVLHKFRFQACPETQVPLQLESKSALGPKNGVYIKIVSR

Thromboxane A2 receptor [2] = target: T2, Thromboxane A2 receptor (Homo sapiens, UniProt P21731); experiment: TXA2 receptor antagonism, measured by the displacement of [3H]SQ29,548 from the PGH-2/TXA-2 receptor on human platelets; format: functional
T2 sequence (P21731 whole entry): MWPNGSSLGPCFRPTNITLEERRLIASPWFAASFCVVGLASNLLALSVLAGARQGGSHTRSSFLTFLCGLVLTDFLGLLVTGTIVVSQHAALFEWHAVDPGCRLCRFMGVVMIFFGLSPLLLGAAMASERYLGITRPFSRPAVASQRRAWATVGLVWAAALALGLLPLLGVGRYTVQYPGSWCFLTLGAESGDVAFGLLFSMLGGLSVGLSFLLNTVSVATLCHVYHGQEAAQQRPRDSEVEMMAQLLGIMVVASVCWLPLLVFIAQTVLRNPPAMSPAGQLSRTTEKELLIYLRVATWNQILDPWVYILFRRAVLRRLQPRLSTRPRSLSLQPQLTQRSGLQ
Method in brief: (§1)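 Human gel-filtered platelets were used. Nonspecific binding was defined with U 46,619 at 30 µM final in place of the test compound. IC50 is the concentration giving 50% displacement of [³H]SQ 29,548.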

Homo sapiens [3] = species on record: Homo sapiens; experiment: In vitro inhibition of collagen-induced platelet aggregation in human platelet-rich plasma (PRP) at 273 uM; format: functional
Homo sapiens [4] = species on record: Homo sapiens; experiment: In vitro inhibition of collagen-induced platelet aggregation in human platelet-rich plasma (PRP) at 291 uM; format: functional
Homo sapiens [5] = species on record: Homo sapiens; experiment: In vitro inhibition of collagen-induced platelet aggregation in human platelet-rich plasma (PRP) at 278uM; format: functional
Thromboxane A2 receptor [6] = target: T2, Thromboxane A2 receptor; experiment: TXA2 receptor antagonism, measured by the displacement of [3H]SQ-29548 from the PGH-2/TXA-2 receptor on human platelets; format: functional; method in brief: as §1

Structure (SMILES) | EC50 (Homo sapiens [1]) [µM] | IC50 (Thromboxane-A synthase) [µM] | IC50 (Thromboxane A2 receptor [2]) [µM] | further results
O=C(O)CCCCCO/N=C(\c1ccccc1)c1ccncn1 | 112 | > 10 | 5 | 
O=C(O)CCCCCO/N=C(/c1ccccc1)c1ccncn1 | 236 | > 10 | 25 | 
O=C(O)CCCCCO/N=C(/c1ccccc1)c1cncnc1 | 127 | > 10 | 8.8 | 
O=C(O)CCCO/N=C(/c1ccccc1)c1ccncn1 |  |  |  | inhibition at 273 µM (Homo sapiens [3]): 38%
O=C(O)CCCO/N=C(/c1ccccc1)c1cncnc1 |  |  |  | inhibition at 273 µM (Homo sapiens [3]): 17%
O=C(O)CCCCO/N=C(\c1ccccc1)c1ccnnc1 | 227 | 0.26 | 33 | 
O=C(O)CCCO/N=C(/c1ccccc1)c1ccnnc1 |  |  |  | inhibition at 273 µM (Homo sapiens [3]): 21%
O=C(O)CCCCO/N=C(/c1ccccc1)c1ccnnc1 | 163 | 8.8 | 13 | 
O=C(O)CCCCCO/N=C(/c1cccc(C(F)(F)F)c1)c1cnccn1 |  |  |  | inhibition at 291 µM (Homo sapiens [4]): 47%
O=C(O)CCCO/N=C(/c1ccccc1)c1cccnn1 |  |  |  | inhibition at 273 µM (Homo sapiens [3]): 2%
O=C(O)CCCO/N=C(\c1ccccc1)c1cccnn1 |  |  |  | inhibition at 273 µM (Homo sapiens [3]): 4%
O=C(O)CCCO/N=C(\c1ccccc1)c1ccncn1 |  |  |  | inhibition at 273 µM (Homo sapiens [3]): 34%
O=C(O)CCCO/N=C(/c1ccccc1)c1ncccn1 |  |  |  | inhibition at 273 µM (Homo sapiens [3]): 0%
O=C(O)CCCCO/N=C(/c1ccccc1)c1cccnn1 | 217 | > 100 | 71 | 
O=C(O)CCCCCO/N=C(/c1ccccc1)c1ncccn1 |  |  |  | inhibition at 273 µM (Homo sapiens [3]): 0%
O=C(O)CCCCCO/N=C(\c1ccccc1)c1ccnnc1 | 59 | 3.8 | 7.1 | 
O=C(O)CCCCCO/N=C(\c1ccccc1)c1cccnn1 | 203 |  |  | 
O=C(O)CCCCCO/N=C(/c1ccccc1)c1cnccn1 | 216 |  |  | 
O=C(O)CCCCCO/N=C(\c1ccccc1)c1cnccn1 | 131 |  |  | 
O=C(O)CCCCO/N=C(\c1ccccc1)c1cncnc1 |  | 0.075 | 20 | inhibition at 278 µM (Homo sapiens [5]): 40%
O=C(O)CCCCO/N=C(\c1ccccc1)c1ccncn1 | 274 | > 100 | 30 | 
O=C(O)CCCO/N=C(\c1ccccc1)c1ncccn1 |  |  |  | inhibition at 273 µM (Homo sapiens [3]): 0%
O=C(O)CCCO/N=C(\c1ccccc1)c1ccnnc1 | 245 |  |  | 
O=C(O)CCCCCO/N=C(/c1ccccc1)c1ccnnc1 | 81 | > 10 | 7.7 | 
O=C(O)CCCCCO/N=C(/c1ccccc1)c1cccnn1 | 204 |  |  | 
O=C(O)CCCO/N=C(\c1ccccc1)c1cncnc1 |  |  |  | inhibition at 273 µM (Homo sapiens [3]): 46%
O=C(O)CCCO/N=C(/c1ccccc1)c1cnccn1 |  |  |  | inhibition at 273 µM (Homo sapiens [3]): 19%
O=C(O)CCCCO/N=C(/c1ccccc1)c1cncnc1 | 191 | 0.573 | 7.2 | 
O=C(O)CCCCCO/N=C(\c1ccccc1)c1ncccn1 |  |  |  | inhibition at 273 µM (Homo sapiens [3]): 0%
O=C(O)CCCO/N=C(\c1ccccc1)c1cnccn1 |  |  |  | inhibition at 273 µM (Homo sapiens [3]): 47%

More lines, main results first:

EC50 (Homo sapiens [1]) [µM] | IC50 (Thromboxane-A synthase) [µM] | IC50 (Thromboxane A2 receptor [2]) [µM] | Structure (SMILES) | further results
32 | 0.039 | 1.5 | O=C(O)CCCCO/N=C(/c1cncnc1)c1cccc(C(F)(F)F)c1 | 
190 | 0.006 | 11 | O=C(O)CCCCO/N=C(\c1cccc(C(F)(F)F)c1)c1cnccn1 | 
 | > 100 |  | O=C(O)CCCCO/N=C(\c1ccccc1)c1ncccn1 | inhibition at 273 µM (Homo sapiens [3]): 0%
251 |  |  | O=C(O)CCCCCO/N=C(\c1cccc(C(F)(F)F)c1)c1cnccn1 | 
184 |  |  | O=C(O)CCCCCO/N=C(/c1cccc(C(F)(F)F)c1)c1ccncn1 | 
25 | > 10 | 1.1 | O=C(O)CCCCCO/N=C(\c1cccc(C(F)(F)F)c1)c1ccncn1 | 
241 |  |  | O=C(O)CCCCCO/N=C(\c1cccc(C(F)(F)F)c1)c1cccnn1 | 
78 | > 100 | 10 | O=C(O)CCCCO/N=C(\c1cccc(C(F)(F)F)c1)c1cccnn1 | 
291 |  |  | O=C(O)CCCCCO/N=C(\c1cccc(C(F)(F)F)c1)c1ncccn1 | 
91 | 0.079 | 47 | O=C(O)CCCCO/N=C(\c1ccccc1)c1cnccn1 | 
214 | > 10 | 52 | O=C(O)CCCCO/N=C(/c1cccc(C(F)(F)F)c1)c1ncccn1 | 
272 | > 10 | 99 | O=C(O)CCCCO/N=C(\c1cccc(C(F)(F)F)c1)c1ncccn1 | 
94 | 0.62 | 24 | O=C(O)CCCCO/N=C(/c1ccccc1)c1cnccn1 | 
 | > 10 |  | O=C(O)CCCCO/N=C(/c1ccccc1)c1ncccn1 | inhibition at 273 µM (Homo sapiens [3]): 0%
65 | 2.9 | 1.5 | O=C(O)CCCCO/N=C(/c1cccc(C(F)(F)F)c1)c1cnccn1 | 
291 |  |  | O=C(O)CCCCCO/N=C(\c1cncnc1)c1cccc(C(F)(F)F)c1 | 
52 | 0.016 | 6 | O=C(O)CCCCO/N=C(/c1ccnnc1)c1cccc(C(F)(F)F)c1 | 
19 | > 10 | 1.4 | O=C(O)CCCCO/N=C(\c1cccc(C(F)(F)F)c1)c1ccncn1 | 
255 | > 100 | 25 | O=C(O)CCCCO/N=C(/c1ccccc1)c1ccncn1 | 
186 | 0.693 | 29 | O=C(O)CCCCCO/N=C(/c1ccnnc1)c1cccc(C(F)(F)F)c1 | 
30 | 6.63 | 1.8 | O=C(O)CCCCO/N=C(\c1ccnnc1)c1cccc(C(F)(F)F)c1 | 
200 |  |  | O=C(O)CCCCCO/N=C(/c1cncnc1)c1cccc(C(F)(F)F)c1 | 
 | > 100 |  | O=C(O)CCCCO/N=C(\c1ccccc1)c1cccnn1 | IC50 (Thromboxane A2 receptor [6]): 104 µM; inhibition at 278 µM (Homo sapiens [5]): 47%
71 | > 100 | 2.5 | O=C(O)CCCCO/N=C(/c1cccc(C(F)(F)F)c1)c1ccncn1 | 
12 | 6.1 | 0.36 | O=C(O)CCCCO/N=C(\c1cncnc1)c1cccc(C(F)(F)F)c1 | 
 | > 10 | 21 | O=C(O)CCCCCO/N=C(\c1ccnnc1)c1cccc(C(F)(F)F)c1 | inhibition at 291 µM (Homo sapiens [4]): 26%
41 | 0.007 |  | O=C(O)CCCCO/N=C(/c1cccnc1)c1cccc(C(F)(F)F)c1 [RIDOGREL] | 
